Assay results from different studies.
Target: Wee1-like protein kinase (WEE1, Homo sapiens, UniProt P30291)

`O=c1[nH]c2ccccc2n1C1CCN(Cc2ccc(-c3[nH]c4cc5ncnc5cc4nc3-c3ccccc3)cc2)CC1` gave a remaining signal of 93.9% (cell-free assay; 0.5 µM).
`Cn1cc(-c2cc(F)cc(N3CCn4c(cc5c4CCCC5)C3=O)c2CO)cc(Nc2ccc(N3CCN(C4COC4)CC3)cn2)c1=O` gave an inhibition of 3% (enzyme activity; inhibitor; 0.1 µM).
`COc1ncccc1-c1cnn2ccc(N3CCN(C(=O)OC(C)C)CC3)nc12` has a remaining binding of 82% (binding; competition with immobilised ligand; 1 µM).
`Nc1ncc(-c2nc(N3CCOCC3)nc(N3CCOCC3)n2)c(C(F)F)n1` gave a remaining binding of 100% (binding; competition with immobilised ligand; 10 µM).
`COc1cc(Nc2ncc(F)c(Nc3ccc4c(n3)NC(=O)C(C)(C)O4)n2)cc(OC)c1OC` gave an inhibition of 81% (binding; 10 µM).
With `Cn1cc(-c2cccc(N3CCc4c(sc5c4CC(C)(C)C5)C3=O)c2CO)cc(Nc2ccncn2)c1=O` the inhibition was -4% (enzyme activity; inhibitor; 1 µM).
For `CC(C)(C)c1cc(C=C(C#N)C#N)cc(Br)c1O`, the remaining activity was 90.9% (enzyme activity; inhibitor; 0.5 µM).
`Cn1cncc1[C@@](O)(COc1ccc(C#N)cc1-c1ccc(OC(F)(F)F)cc1)c1ccc(C#N)cc1` gave a remaining binding of 100% (cell-free assay; competition with immobilised ligand; 1 µM).
`Cc1nn(C)cc1-c1nc2c(N3CCN(Cc4ccc(Cl)cc4)CC3)c(Cl)cnc2[nH]1` has a remaining binding of 96% (binding; competition with immobilised ligand; 1 µM).
